Measured values taken from ChEMBL document CHEMBL1133186, “A new class of HIV-1 integrase inhibitors: the 3,3,3', 3'-tetramethyl-1,1'-spirobi(indan)-5,5',6,6'-tetrol family” (J Med Chem, 2000).
Active and inactive are the calls of the source. The rule behind the calls is not given here.

Experiments:
[1] = biological target: T1, Topoiomerase 1B (Molluscum contagiosum virus subtype 1) (UniProt Q98254); assay: (§1) DNA cleavage and religation activity as inhibition of type 1B topoisomerase of molluscum contagiosum virus (MCV); type: functional
T1 sequence (whole entry): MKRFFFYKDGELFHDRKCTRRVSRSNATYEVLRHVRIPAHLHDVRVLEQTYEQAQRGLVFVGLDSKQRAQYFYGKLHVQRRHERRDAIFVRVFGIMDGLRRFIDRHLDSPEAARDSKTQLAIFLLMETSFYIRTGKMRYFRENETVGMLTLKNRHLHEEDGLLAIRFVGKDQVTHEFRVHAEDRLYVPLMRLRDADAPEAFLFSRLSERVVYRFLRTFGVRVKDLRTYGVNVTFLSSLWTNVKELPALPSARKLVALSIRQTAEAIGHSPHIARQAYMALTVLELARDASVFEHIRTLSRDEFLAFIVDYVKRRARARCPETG
Outline: (§2)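 Type 1B topoisomerase of molluscum contagiosum virus tested as a counterscreen in a microtiter plate format that reads out DNA cleavage and religation.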

[2] = HeLa cell cytotoxicity by MTT cytotoxicity assay; type: cell-based; details: human, HeLa cells; read-out: LD50 (the source's name)
Outline: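 HeLa cells in culture exposed to a range of compound concentrations; viability read by MTT assay.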

[3] = test system: Human immunodeficiency virus 1; assay: In vitro integration activity provided by preintegration complexes isolated from HIV-infected cells; type: functional
Outline: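 Preintegration complexes were made with biologically inactivated HIV-based vectors and isolated from infected cells. They integrate their endogenously synthesized viral cDNA into an added target DNA, read out by microtiter plate assay over a range of compound concentrations.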

[4] = test system: Molluscum contagiosum virus; assay: DNA relaxation activity tested by the inhibition of the Type 1B topoisomerase of molluscum contagiosum virus (MCV); type: functional
Outline: (§3)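 Type 1B topoisomerase of molluscum contagiosum virus tested as a counterscreen. Supercoiled DNA relaxation was analysed on gels.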

[5] = test system: Integrase (Human immunodeficiency virus 1); assay: Tested in vitro against strand -transfer (ST) activity in the presence of Mg2+ as the cationic cofactor
[6] = test system: Integrase (Human immunodeficiency virus 1); assay: Inhibition of strand -transfer (ST) activity in the presence of Mn2+
[7] = test system: Integrase (Human immunodeficiency virus 1); assay: Inhibition of 3'-processing (TC) in the presence of Mn2+ in vitro
[8] = test system: Molluscum contagiosum virus; assay: DNA relaxation activity tested by the inhibition of the type 1B topoisomerase of molluscum contagiosum virus (MCV) at a concentration of 200 uM; NA is Not Active.; type: functional
Outline: (§4)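 MCV type 1B topoisomerase counterscreen reading DNA relaxation, with products analysed on gels.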

[9] = test system: Molluscum contagiosum virus; assay: DNA cleavage and religation activity tested by the inhibition of the type 1B topoisomerase of molluscum contagiosum virus (MCV) at a concentration of 200 uM; NA is Not Active.; type: functional
Outline: (§5)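 MCV type 1B topoisomerase counterscreen in microtiter plate format, reading DNA cleavage and religation; compounds tested up to 200 uM.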

Topoiomerase 1B = biological target: T2, Topoiomerase 1B (Molluscum contagiosum virus subtype 1, UniProt Q98254); assay: as §1; type: functional; outline: as §2
T2 sequence (Q98254 whole entry): T1 sequence (whole entry)

[10] = test system: Integrase (Human immunodeficiency virus 1); assay: Compound was tested in vitro against strand -transfer (ST) activity in the presence of Mg2+ as the cationic cofactor at a concentration of 200 uM; NA is Not Active.
[11] = test system: Integrase (Human immunodeficiency virus 1); assay: Compound was tested in vitro against strand -transfer (ST) activity in the presence of Mn2+ at a concentration of 200 uM; NA is Not Active.
[12] = test system: Integrase (Human immunodeficiency virus 1); assay: Compound was tested in vitro against 3'-processing (TC) in the presence of Mn2+ at a concentration of 200 uM; Na is Not Active.
[13] = test system: Integrase (Human immunodeficiency virus 1); assay: Compound was tested in vitro against 3''-processing (TC) in the presence of Mn2+ at a concentration of 200 uM; NA is Not Active.
[14] = test system: Molluscum contagiosum virus; assay: DNA relaxation activity tested by the inhibition of the type 1B topoisomerase of molluscum contagiosum virus (MCV)at a concentration of 200 uM; NA is Not Active.; type: functional, organism-based; outline: as §3
[15] = test system: Molluscum contagiosum virus; assay: DNA cleavage and religation activity tested by the inhibition of the type 1B topoisomerase of molluscum contagiosum virus (MCV)at a concentration of 200 uM; NA is Not Active.; type: functional; outline: as §5
[16] = test system: Molluscum contagiosum virus; assay: DNA relaxation activity tested by the inhibition of the type 1B topoisomerase of molluscum contagiosum virus (MCV)at a concentration of 500 uM; NA is Not Active.; type: functional, organism-based; outline: as §4

Compound	inhibition [1]	CC50 [2] [µM]	IC50 [3] [µM]	inhibition [4]	further results
CC1(C)CC2(CC(C)(C)c3ccc(OS(=O)(=O)O)cc32)c2cc(OS(=O)(=O)O)ccc21	inactive	> 400	> 80	–	–
CC1(C)CC2(CC(C)(C)c3cc(OS(=O)(=O)O)c(OS(=O)(=O)O)cc32)c2cc(OS(=O)(=O)O)c(OS(=O)(=O)O)cc21	inactive	134	> 80	–	IC50 [4]: 123 µM
CC1(C)CC2(CC(C)(C)c3cc([N+](=O)[O-])c(O)cc32)c2cc(O)c([N+](=O)[O-])cc21	inactive	198	> 80	inactive	inhibition [5]: inactive; inhibition [6]: inactive; inhibition [7]: inactive
CC1(C)CC2(CC(C)(C)c3ccc(O)c(NC(N)=O)c32)c2cc(O)c(NC(N)=O)cc21 (stereo not drawn)	–	60	> 80	–	Inhibition of DNA relaxation [8]: inactive; Inhibition of DNA cleavage and religation [9]: inactive
CC1(C)CC2(CC(C)(C)c3cc(Br)c(OS(=O)(=O)O)cc32)c2cc(OS(=O)(=O)O)c(Br)cc21	inactive	50	> 80	–	inhibition [5]: inactive; inhibition [6]: inactive; inhibition [7]: inactive
CC1(C)CC2(CC(C)(C)c3ccc(O)c(N)c32)c2cc(O)c(N)cc21 (stereo not drawn)	inactive	3	> 80	inactive	inhibition [5]: inactive; inhibition [6]: inactive; inhibition [7]: inactive
CC1(C)CC2(CC(C)(C)c3cc(S(=O)(=O)O)c(O)cc32)c2cc(O)c(S(=O)(=O)O)cc21	inactive	> 600	> 80	inactive	inhibition [6]: inactive; inhibition [7]: inactive
CC1(C)CC2(CC(C)(C)c3c(Br)c(O)c(O)c(Br)c32)c2c(Br)c(O)c(O)c(Br)c21	–	18	> 80	inactive	IC50 (Topoiomerase 1B): 50 µM
Cc1cc2c(cc1O)C1(CC2(C)C)CC(C)(C)c2cc(C)c(O)cc21	–	10	> 80	–	NA [10]: inactive; Inhibition of DNA relaxation [8]: inactive; NA [11]: inactive; NA [12]: inactive; Inhibition of DNA cleavage and religation [9]: inactive
CC1(C)CC2(CC(C)(C)c3cc(NC(N)=O)c(O)cc32)c2cc(O)c(NC(N)=O)cc21	–	53	> 80	–	NA [10]: inactive; NA [11]: inactive; NA [13]: inactive; NA [14]: inactive; NA [15]: inactive
CC1(C)CC2(CC(C)(C)c3cc([N+](=O)[O-])c(O)c([N+](=O)[O-])c32)c2cc(O)c([N+](=O)[O-])cc21 (stereo not drawn)	inactive	41	> 80	–	IC50 [4]: 200 µM
CC1(C)CC2(CC(C)(C)c3c(Br)c(OS(=O)(=O)O)c(OS(=O)(=O)O)c(Br)c32)c2c(Br)c(OS(=O)(=O)O)c(OS(=O)(=O)O)c(Br)c21	–	207	> 80	–	IC50 (Topoiomerase 1B): 75 µM
CC1(C)CC2(CC(C)(C)c3ccc(O)c([N+](=O)[O-])c32)c2cc(O)c([N+](=O)[O-])cc21 (stereo not drawn)	inactive	41	> 80	inactive	–
CC1(C)CC2(CC(C)(C)c3cc(I)c(O)cc32)c2cc(O)c(I)cc21	–	< 20	> 80	–	NA [10]: inactive; Inhibition of DNA relaxation [8]: inactive; Inhibition of DNA cleavage and religation [9]: inactive
CC1(C)CC2(CC(C)(C)c3ccc(O)cc32)c2cc(O)ccc21	–	< 20	> 80	–	NA [16]: inactive; NA [15]: inactive
CC1(C)CC2(CC(C)(C)c3cc(Br)c(O)cc32)c2cc(O)c(Br)cc21	–	4	> 80	–	NA [10]: inactive; Inhibition of DNA relaxation [8]: inactive; Inhibition of DNA cleavage and religation [9]: inactive
CC1(C)CC2(CC(C)(C)c3cc(N)c(O)cc32)c2cc(O)c(N)cc21	inactive	47	> 80	inactive	inhibition [6]: inactive; inhibition [7]: inactive
CC1(C)CC2(CC(C)(C)c3cc(C=O)c(O)cc32)c2cc(O)c(C=O)cc21	inactive	4	> 80	–	–
CC1(C)CC2(CC(C)(C)c3cc(O)c(O)cc32)c2cc(O)c(O)cc21	inactive	65	> 80	inactive	–
